From PubChem BioAssay
TbMetRS inhib: blocks T. brucei methionyl-tRNA synthetase activity | purified T. brucei MetRS, ATP depletion, Kinase-Glo luminescence | inhibition, % at 11.9 µM | actives 0.4% (n = 360,000);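 active means inhibition above a per-plate cutoff of the control wells' mean inhibition plus 3 SD, cut at about 5.5% in these data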
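technique = Kinase-Glo luminescence, ATP depletion format | system = purified MetRS (methionyl-tRNA synthetase) enzyme from Trypanosoma brucei | timing = 15 min preincubation, 2 h reaction, all 25 °C | evaluation = percent inhibition versus plate control medians | dosing = single dose, 11.9 µM final nominal, 0.9% final DMSO | also added = substrates ATP, L-methionine and bulk Escherichia coli tRNA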
HDAC3 inh: blocks human histone deacetylase 3; O15379; recombinant HDAC3, fluorogenic peptide/trypsin coupled, fluorescence; inhibition, % at 8.3 µM; actives 0.15% (n = 320,000); in the data active means inhibition above about 26%, passing the limit was not always enough
Target sequence (O15379 whole entry, looked up): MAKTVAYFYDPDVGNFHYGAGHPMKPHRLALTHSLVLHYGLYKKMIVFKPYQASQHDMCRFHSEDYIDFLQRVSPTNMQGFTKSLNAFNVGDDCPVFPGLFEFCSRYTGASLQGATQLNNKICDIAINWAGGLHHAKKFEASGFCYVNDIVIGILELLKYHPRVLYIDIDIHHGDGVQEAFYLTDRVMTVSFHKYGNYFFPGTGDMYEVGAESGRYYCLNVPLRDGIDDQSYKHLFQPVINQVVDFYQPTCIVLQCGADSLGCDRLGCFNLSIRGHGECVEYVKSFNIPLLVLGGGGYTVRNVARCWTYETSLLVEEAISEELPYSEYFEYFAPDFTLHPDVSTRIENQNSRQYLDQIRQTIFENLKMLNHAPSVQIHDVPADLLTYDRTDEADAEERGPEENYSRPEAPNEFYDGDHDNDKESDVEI
IDE cell activ: IDE (human) activation, cell-based; activation, % at 5.96 µM; HEK cells, FAbeta-B cleavage, fluorescence polarization; 0% vehicle, 100% cell-free pure enzyme wells; P14735; actives 0.073% (n = 340,000);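 active means activation above the mean of all tested compounds plus 3 SD, set per screening campaign, cut at about 17% in these data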
Efflux pump mplx: inhibitors of Candida antifungal efflux pumps expressed in yeast; S. cerevisiae Candida pump triplex, Nile Red efflux; inhibition, % at 10 µM; actives 0.44% (n = 330,000);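 active means plate passing quality check with inhibition over a set limit, or well fluorescence over plate mean plus 4 SD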;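 further: Nile Red retained in pooled yeast measured as flow cytometry median fluorescence; higher means more Nile Red kept so more efflux inhibition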
Yeast superoxide: yeast age-related superoxide inhibition as caloric restriction mimetic. actives 0.18% (n = 330,000). S. cerevisiae aged cells, superoxide DHE fluorescence; stronger effect = lower value. superoxide response (% of plate mean), % at 10 µM. AID 2690;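 active means superoxide response under a set limit, about three screen SD below normal, cut at about 65% in these data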;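 further: yeast aged for seven days with compound at 30 °C before DHE staining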
IDE cell inh: inhibitors of human insulin-degrading enzyme in cells | actives 0.41% (n = 320,000) | P14735 | AID 434962 | inhibition, % at 5.59 µM | HEK cells, FAbetaB cleavage, fluorescence polarization;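 active means percent inhibition above the average of all tested compounds plus 3 SD, set per screening campaign, cut at about 16% in these data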;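 further: IDE supplied by intact live HEK cells; FP after avidin binding of uncleaved biotin substrate so inhibition keeps polarization high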
Yeast cmpd fluor: counter-screen for efflux pump inhibitors: compound fluorescence | actives 4% (n = 1,700) | shares compounds with Efflux pump mplx | fluorescence ratio to DMSO, % at 10 µM | S. cerevisiae AD/pABC3, flow cytometry;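 active means fluorescence ratio to DMSO above its plate's cutoff, the plate mean ratio plus 5 SD, cut at about 210% in these data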;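 further: unstained yeast with no Nile Red so the signal is compound autofluorescence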
CaMdr1 efflux inh: inhibitors of Candida albicans Mdr1 efflux pump; shares compounds with Efflux pump mplx; S. cerevisiae AD/CaMDR1, Nile Red efflux, flow cytometry; inhibition, % at 10 µM; actives 1% (n = 1,700); AID 588518; in the data active means inhibition above about 26%;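 further: higher means more Nile Red retained so more efflux inhibition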
Cdr2 pump inh: blocks the Candida albicans Cdr2 efflux pump in yeast. shares compounds with Efflux pump mplx. S. cerevisiae AD/CaCDR2, Nile Red retention, flow cytometry. Nile Red retention ratio vs DMSO, % at 10 µM. actives 4% (n = 1,700); in the data active means Nile Red retention ratio vs DMSO above about 190%;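 further: higher ratio means more blocking of Cdr2 efflux of the dye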
CaCdr1 efflux inh: Candida Cdr1 efflux pump inhibition; shares compounds with Efflux pump mplx; S. cerevisiae AD/CaCDR1, Nile Red efflux, flow cytometry; inhibition, % at 10 µM; actives 1% (n = 1,700);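 active means inhibition above the screen-wide mean plus twice its standard deviation, cut at about 32% in these data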
TbMetRS confirm: Trypanosoma brucei MetRS inhibition confirmed | AID 624412 | T. brucei MetRS enzyme, luminescence (ATP depletion) | shares compounds with TbMetRS inhib | actives 93% (n = 1,400) | inhibition, % at 11.9 µM; in the data active means inhibition above about 7%
Jurkat cytotox: Jurkat T cell cytotoxicity for MetRS hits. shares compounds with TbMetRS inhib. actives 12% (n = 1,400). inhibition, % at 8.3 µM. Jurkat cells viability, ATP luminescence; in the data active means inhibition above about 15%
TbMetRS FP orth: orthogonal test for Trypanosoma brucei MetRS inhibitors; AID 651607; shares compounds with TbMetRS inhib; actives 44% (n = 1,400); inhibition, % at 11.9 µM; purified T. brucei MetRS, fluorescence polarization; in the data active means inhibition above about 17%
A number is an active result; – = inactive; · = not tested or not shown. Shown are actives, neighbours in structure and some others; about 1.4% of the full set was active somewhere.

SMILES	TbMetRS inhib	HDAC3 inh	IDE cell activ	Efflux pump mplx	Yeast superoxide	IDE cell inh	Yeast cmpd fluor	CaMdr1 efflux inh	Cdr2 pump inh	CaCdr1 efflux inh	others
COC(=O)c1ccc(NC(=O)CS(=O)(=O)c2ccccc2)cc1	–	–	–	–	–	–	·	·	·	·
O=C(c1cc2c(ccc3ccccc32)o1)N1CCN(c2ncc(C(F)(F)F)cc2Cl)CC1	–	–	–	52	–	–	–	–	–	–
OCCN1CCN(CC/C=C2/c3ccccc3CSc3ccccc32)CC1	–	–	·	–	–	–	·	·	·	·
OCCN1CCN(CC/C=C2/c3ccccc3Sc3ccc(C(F)(F)F)cc32)CC1	–	–	–	–	–	–	–	–	–	–
O=C1[C@@H]2Cc3c([nH]c4ccccc34)C(c3ccccc3)N2C(=O)CN1CCO (stereo partly specified)	–	–	–	–	–	–	·	·	·	·
O=C1/C(=C/c2cccs2)SC(=S)N1NS(=O)(=O)c1ccccc1	–	–	–	–	–	–	–	–	–	–
C[C@H](CO)N1C[C@H](C)[C@@H](CN(C)S(=O)(=O)c2ccccc2)Oc2c(NC(=O)Nc3ccccc3)cccc2C1=O	16	·	–	–	–	–	–	–	–	–	TbMetRS confirm=35;Jurkat cytotox=–;TbMetRS FP orth=–
CCCCn1c(NS(=O)(=O)c2ccc(C)cc2)c(S(=O)(=O)c2ccccc2)c2nc3ccccc3nc21	8.7	–	–	–	–	–	·	·	·	·	TbMetRS confirm=8.9;Jurkat cytotox=–;TbMetRS FP orth=–
Cc1ccccc1CNC(=O)C(=O)NCC1CCCN1S(=O)(=O)c1cccs1 (stereo unspecified)	–	·	–	·	·	·	·	·	·	·
Cc1ccc2cc(CCNC(=O)C(=O)c3c(C)[nH]c4ccccc34)c(=O)[nH]c2c1	13	–	–	–	–	–	·	·	·	·	TbMetRS confirm=31;Jurkat cytotox=–;TbMetRS FP orth=–
Nc1nc(COC(=O)c2ccc3c(c2)OCCO3)nc(Nc2ccccc2)n1	–	–	–	–	–	–	·	·	·	·
O=C(CSCc1ccc([N+](=O)[O-])cc1)N/N=C/c1cccnc1	9.2	–	–	–	–	–	·	·	·	·	TbMetRS confirm=34.0;Jurkat cytotox=–;TbMetRS FP orth=–
CCN(CC)S(=O)(=O)c1ccc(N2CCOCC2)c(NC(=O)c2ccc(F)cc2)c1	–	–	–	–	–	–	·	·	·	·
CN(Cc1ccccc1)S(=O)(=O)c1ccc(NC(=O)c2ccccc2C(=O)O)cc1	–	–	–	–	–	–	·	·	·	·
COC(c1ccccc1)c1nnc(CCC(=O)NCCC(C)C)o1 (stereo unspecified)	–	–	–	–	–	–	·	·	·	·
COc1cc(N)c(Br)cc1C(=O)O	–	–	–	0.7	–	–	–	–	–	–
Cc1cc(NC(=O)CCC(=O)N(Cc2ccco2)C(C(=O)NC2CCCC2)c2ccccc2C)no1 (stereo unspecified)	–	–	–	–	–	–	–	–	–	–
CC(C)C[C@H]1CN([C@@H](Cc2ccccc2)CN2CCC[C@@H]2CN2C(=O)C(=O)NC[C@@H]2Cc2ccccc2)C(=O)C(=O)N1CCc1ccccc1	–	·	·	·	·	·	·	·	·	·
O=C(O)C1CCCCC1C(=O)NC1C2CC3CC(C2)CC1C3 (stereo unspecified)	–	–	–	–	–	–	·	·	·	·
CC1CCN(Cc2c(C(=O)N/N=C/c3ccc(OC(C)C)cc3)nnn2-c2nonc2N)CC1	–	–	–	0.4	–	–	–	–	–	–
CCO[C@@H]1OC(C(=O)NCc2nc3ccccc3[nH]2)=C[C@H](C)[C@H]1CCCO	–	–	–	·	·	–	·	·	·	·
Cc1ccc(S(=O)(=O)Nc2cccc(C(=O)NCCCn3ccnc3)c2)cc1F	–	–	–	–	–	–	·	·	·	·
Cc1nc(Nc2ccccc2)[nH]c(=O)c1CCC(C)C	7.5	–	–	–	–	–	·	·	·	·	TbMetRS confirm=52.0;Jurkat cytotox=–;TbMetRS FP orth=24.0
Cc1ccc(Nc2ncnc(N)n2)cc1C	–	–	–	–	–	–	·	·	·	·
CCOC(=O)c1c(-c2ccccc2)csc1NC(=O)c1cc(-c2ccccc2OC)on1	–	–	–	0.7	–	–	–	–	–	–
SMILES	TbMetRS inhib	HDAC3 inh	IDE cell activ	Efflux pump mplx	Yeast superoxide	IDE cell inh	Yeast cmpd fluor	CaMdr1 efflux inh	Cdr2 pump inh	CaCdr1 efflux inh	others
Cc1ccc(NCC(=O)N=Nc2c(O)[nH]c3ccc([N+](=O)[O-])cc23)cc1	·	–	·	–	–	–	·	·	·	·
O=C(CSc1ccc(-c2nc3ccccc3[nH]2)cn1)Nc1ccc2c(c1)OCCO2	–	–	–	–	–	–	·	·	·	·
CC(C)N1C(=O)c2ccccc2NC(=O)C1C(=O)NCc1ccccc1 (stereo unspecified)	–	·	·	·	·	·	·	·	·	·
C[C@H](CO)N1C[C@H](C)[C@@H](CN(C)S(=O)(=O)c2cccs2)Oc2c(NC(=O)Nc3ccc4c(c3)OCO4)cccc2C1=O	–	–	–	–	–	–	–	–	–	–
COc1ccc(S(=O)(=O)Nc2ccc3c(c2)N(C(C)=O)CCC3)cc1OC	–	–	–	1.0	–	–	–	–	–	–
COC(=O)C[C@H]1CC[C@H](NS(=O)(=O)c2cn(C)cn2)[C@@H](CO)O1	–	·	·	·	·	·	·	·	·	·
N#Cc1nc(COc2ccc(Cl)cc2Cl)oc1N1CCOCC1	11	–	–	0.8	–	–	–	–	–	–	TbMetRS confirm=22;Jurkat cytotox=–;TbMetRS FP orth=–
O=C1c2cccc3c([N+](=O)[O-])ccc(c23)C(=O)N1c1ccccn1	–	–	–	0.7	–	–	–	–	–	–
CC(C)CC(C(=O)OCC(=O)Nc1cccc(Cl)c1)N1C(=O)C2CC=CCC2C1=O (stereo unspecified)	–	–	–	2.7	–	–	–	–	–	–
Cc1cccc(OCC(=O)Nc2ccc(C(=O)c3ccc(C(=O)O)cc3)cc2)c1	–	–	–	–	–	–	·	·	·	·
O=C(CCCSc1nc2ccccc2[nH]1)NC(c1ccccc1)c1ccccc1	–	–	–	–	–	–	·	·	·	·
CC(NC(=O)CCSCCC(=O)NC(C)c1ccccc1)c1ccccc1 (stereo unspecified)	–	–	–	1.2	–	–	–	–	–	–
